Results reported in ChEMBL document CHEMBL2434944, “Novel acetamidothiazole derivatives: synthesis and in vitro anticancer evaluation” (Eur J Med Chem, 2013).
pKi: −log10 of the molar value.

Tests used:
[1] = target: Proto-oncogene tyrosine-protein kinase Src (Homo sapiens, UniProt P12931); assay: Inhibition of human SRC
[2] = system: SF-295; assay: Growth inhibition of human SF295 cells assessed as cell growth at 10^-5 M after 48 hrs by sulforhodamine B assay relative to control; type: functional; settings: SF-295, 48 h, read-out: Activity
How it was run: (§1)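 NCI-60 single-dose screen at 10^-5 M. Cells grown in RPMI 1640 with 5% FBS and 2 mM L-glutamine, plated at 5,000–40,000 cells/well according to doubling time, and preincubated 24 h at 37°C, 5% CO2. Compound dissolved in DMSO and added. Exposure 48 h. Adherent cells fixed with cold TCA (10% final), suspension cells with 16% final TCA. Read-out is 0.4% SRB staining, dye solubilised in 10 mM Tris, absorbance at 515 nm. Percent growth is calculated against the time-zero plate and untreated control.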

[3] = system: CAKI-1; assay: Growth inhibition of human CAKI-1 cells assessed as cell growth at 10^-5 M after 48 hrs by sulforhodamine B assay relative to control; type: functional; settings: CAKI-1, 48 h, read-out: Activity; how it was run: as §1
[4] = system: SN12C; assay: Growth inhibition of human SN12C cells assessed as cell growth at 10^-5 M after 48 hrs by sulforhodamine B assay relative to control; type: functional; settings: read-out: Activity; how it was run: as §1
[5] = system: SF-268; assay: Growth inhibition of human SF268 cells assessed as cell growth at 10^-5 M after 48 hrs by sulforhodamine B assay relative to control; type: functional; settings: SF-268, 48 h, read-out: Activity; how it was run: as §1
[6] = system: OVCAR-3; assay: Growth inhibition of human OVCAR3 cells assessed as cell growth at 10^-5 M after 48 hrs by sulforhodamine B assay relative to control; type: functional; settings: OVCAR-3, 48 h, read-out: Activity; how it was run: as §1
[7] = system: NCI-H460; assay: Growth inhibition of human NCI-H460 cells assessed as cell growth at 10^-5 M after 48 hrs by sulforhodamine B assay relative to control; type: functional; settings: NCI-H460, 48 h, read-out: Activity; how it was run: as §1
[8] = system: TK-10; assay: Growth inhibition of human TK10 cells assessed as cell growth at 10^-5 M after 48 hrs by sulforhodamine B assay relative to control; type: functional; settings: TK-10, 48 h, read-out: Activity
How it was run: (§2)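 NCI-60 single-dose screen, 10^-5 M final. Cells grown in RPMI 1640 with 5% FBS and 2 mM L-glutamine, seeded at 5,000–40,000 cells/well by doubling time. Preincubated 24 h at 37°C, 5% CO2. Compound in DMSO, diluted in medium with gentamicin, then 48 h exposure. Fixed with cold TCA, SRB stained, A515 read. Percent growth vs untreated control, time-zero plate corrected.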

[9] = system: MDA-MB-231; assay: Growth inhibition of human MDA-MB-231 cells assessed as cell growth at 10^-5 M after 48 hrs by sulforhodamine B assay relative to control; type: functional; settings: MDA-MB-231, 48 h, read-out: Activity; how it was run: as §1
[10] = system: SK-MEL-28; assay: Growth inhibition of human SK-MEL-28 cells assessed as cell growth at 10^-5 M after 48 hrs by sulforhodamine B assay relative to control; type: functional; settings: SK-MEL-28, 48 h, read-out: Activity; how it was run: as §1
[11] = system: SNB-19; assay: Growth inhibition of human SNB19 cells assessed as cell growth at 10^-5 M after 48 hrs by sulforhodamine B assay relative to control; type: functional; settings: SNB-19, 48 h, read-out: Activity; how it was run: as §1
[12] = target: T1, Vitamin D3 receptor (Homo sapiens, UniProt P11473); assay: Inhibition of human vitamin D3 receptor
T1 sequence (P11473 whole entry): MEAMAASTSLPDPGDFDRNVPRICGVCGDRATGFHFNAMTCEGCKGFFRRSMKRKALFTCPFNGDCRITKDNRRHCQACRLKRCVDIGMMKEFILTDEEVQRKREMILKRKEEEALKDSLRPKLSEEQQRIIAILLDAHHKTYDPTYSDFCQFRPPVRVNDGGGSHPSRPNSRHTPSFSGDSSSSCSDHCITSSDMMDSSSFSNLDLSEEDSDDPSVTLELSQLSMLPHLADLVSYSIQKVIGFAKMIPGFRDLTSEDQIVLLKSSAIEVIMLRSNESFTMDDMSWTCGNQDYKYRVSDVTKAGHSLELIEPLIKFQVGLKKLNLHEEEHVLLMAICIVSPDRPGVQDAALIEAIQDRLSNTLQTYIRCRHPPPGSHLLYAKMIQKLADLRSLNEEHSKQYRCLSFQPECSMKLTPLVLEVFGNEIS

[13] = system: UO-31; assay: Growth inhibition of human UO31 cells assessed as cell growth at 10^-5 M after 48 hrs by sulforhodamine B assay relative to control; type: functional; settings: UO-31, 48 h, read-out: Activity; how it was run: as §2
[14] = system: NCI-H23; assay: Growth inhibition of human NCI-H23 cells assessed as cell growth at 10^-5 M after 48 hrs by sulforhodamine B assay relative to control; type: functional; settings: NCI-H23, 48 h, read-out: Activity; how it was run: as §1
[15] = system: SK-OV-3; assay: Growth inhibition of human SKOV3 cells assessed as cell growth at 10^-5 M after 48 hrs by sulforhodamine B assay relative to control; type: functional; settings: SK-OV-3, 48 h, read-out: Activity; how it was run: as §1
[16] = system: HOP-62; assay: Growth inhibition of human HOP62 cells assessed as cell growth at 10^-5 M after 48 hrs by sulforhodamine B assay relative to control; type: functional; settings: HOP-62, 48 h, read-out: Activity; how it was run: as §1
[17] = system: UACC-62; assay: Growth inhibition of human UACC62 cells assessed as cell growth at 10^-5 M after 48 hrs by sulforhodamine B assay relative to control; type: functional; settings: UACC-62, 48 h, read-out: Activity; how it was run: as §2
[18] = target: Thymidylate synthase (Homo sapiens, UniProt P04818); assay: Inhibition of human thymidylate synthase
Thymidylate synthase, sequence (P04818 whole entry): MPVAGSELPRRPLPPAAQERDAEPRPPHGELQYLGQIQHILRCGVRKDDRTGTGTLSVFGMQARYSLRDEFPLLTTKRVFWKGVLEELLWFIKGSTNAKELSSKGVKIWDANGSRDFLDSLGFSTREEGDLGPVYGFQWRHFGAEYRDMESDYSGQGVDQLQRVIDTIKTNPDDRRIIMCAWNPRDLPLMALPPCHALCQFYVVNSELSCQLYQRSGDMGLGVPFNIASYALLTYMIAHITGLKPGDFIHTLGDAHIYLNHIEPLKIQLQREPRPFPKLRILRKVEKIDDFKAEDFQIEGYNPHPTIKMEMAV

Proto-oncogene tyrosine-protein kinase Src, sequence (P12931 2-536 limits assumed): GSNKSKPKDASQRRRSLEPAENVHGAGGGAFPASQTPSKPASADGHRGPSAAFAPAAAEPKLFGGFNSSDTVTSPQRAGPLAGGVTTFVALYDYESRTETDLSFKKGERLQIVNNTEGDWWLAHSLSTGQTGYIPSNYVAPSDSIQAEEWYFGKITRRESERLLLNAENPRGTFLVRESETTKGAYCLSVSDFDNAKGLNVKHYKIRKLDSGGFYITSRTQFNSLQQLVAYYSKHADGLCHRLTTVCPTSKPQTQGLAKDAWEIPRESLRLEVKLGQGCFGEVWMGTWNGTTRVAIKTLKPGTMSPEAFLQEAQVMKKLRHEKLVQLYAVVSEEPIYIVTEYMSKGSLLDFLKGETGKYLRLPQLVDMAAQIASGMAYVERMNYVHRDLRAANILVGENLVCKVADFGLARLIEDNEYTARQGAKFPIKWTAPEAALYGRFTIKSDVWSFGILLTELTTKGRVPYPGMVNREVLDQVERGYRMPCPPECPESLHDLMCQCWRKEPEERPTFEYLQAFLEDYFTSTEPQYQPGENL

SMILES	pKi [1]	growth at 10 µM [2]	growth at 10 µM [3]	growth at 10 µM [4]	growth at 10 µM [5]	growth at 10 µM [6]	growth at 10 µM [7]	growth at 10 µM [8]	growth at 10 µM [9]	growth at 10 µM [10]	growth at 10 µM [11]	pKi [12]	growth at 10 µM [13]	growth at 10 µM [14]	growth at 10 µM [15]	growth at 10 µM [16]	growth at 10 µM [17]	pKi [18]
CN1CCN(C(=O)Cn2c(-c3ccccc3)csc2=N)CC1	5.10	65.9%	70.4%	85.2%	96.2%	95.4%	99.1%	140%	78.8%	100%	93.7%	4.55	78.8%	90%	89.2%	88.9%	85.9%	5.94
CC(=O)N1CCN(C(=O)Cn2c(-c3ccc(Cl)cc3)csc2=N)CC1	4.83	–	82.8%	88.6%	95.1%	97.7%	101%	82.1%	111%	90.8%	84.2%	5.64	89.1%	96.9%	92.4%	93.4%	81.9%	4.95
CN1CCN(C(=O)Cn2c(-c3ccc(Cl)cc3)csc2=N)CC1	5.49	–	85.9%	92.8%	98.4%	101%	101%	85.7%	103%	107%	92.7%	5.44	89.2%	100%	92.5%	101%	90.2%	6.47
CC(=O)N1CCN(C(=O)Cn2c(-c3ccccc3)csc2=N)CC1	4.46	–	76.8%	95.8%	100%	102%	110%	138%	95.4%	101%	103%	5.33	60.4%	98.5%	89.4%	85.3%	89.6%	4.96
N=c1scc(-c2ccc(Cl)cc2)n1CC(=O)N1CCOCC1	4.78	–	84.4%	86.9%	102%	108%	99.3%	85.9%	97.5%	97.1%	91.2%	5.38	86.1%	95.6%	90%	98.5%	83.2%	5.43
N=c1scc(-c2ccccc2)n1CC(=O)N1CCOCC1	4.70	–	76.2%	101%	104%	97%	105%	132%	95.1%	112%	98.3%	4.61	58%	95.8%	92.3%	90%	92.5%	5.21
CC(=O)N1CCN(C(=O)Cn2c(-c3ccc(C)cc3)csc2=N)CC1	4.82	–	81.5%	87.4%	101%	108%	103%	121%	75.3%	98.9%	100%	5.55	83.1%	95.7%	103%	101%	74.2%	5.44
Cc1ccc(-c2csc(=N)n2CC(=O)N2CCN(c3ccccc3)CC2)cc1	4.87	–	70.4%	85.2%	105%	95.4%	105%	140%	78.8%	100%	96.6%	5.99	78.8%	101%	89.2%	111%	85.9%	5.25
